Experiments:
[1] = biological target: T1, Substance-K receptor (Rattus norvegicus) (UniProt P16610); assay: Antagonist activity at NK2 receptor in rat urinary bladder assessed as effect on beta-Ala8]NKA(4-10)-induced mechanical activity; format: functional; conditions: filed as antagonist
T1 sequence (whole entry): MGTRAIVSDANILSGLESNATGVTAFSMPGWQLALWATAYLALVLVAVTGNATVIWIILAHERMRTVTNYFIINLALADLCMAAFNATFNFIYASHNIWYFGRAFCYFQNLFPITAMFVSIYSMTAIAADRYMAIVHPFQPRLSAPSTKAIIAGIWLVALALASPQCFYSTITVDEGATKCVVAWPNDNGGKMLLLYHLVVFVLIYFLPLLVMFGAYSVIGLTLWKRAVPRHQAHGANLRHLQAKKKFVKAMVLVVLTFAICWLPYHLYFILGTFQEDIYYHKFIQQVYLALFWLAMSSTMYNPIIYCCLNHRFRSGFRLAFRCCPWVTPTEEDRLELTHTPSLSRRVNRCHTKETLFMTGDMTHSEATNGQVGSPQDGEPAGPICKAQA
Outline: (§1)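 Isolated smooth muscle strips were held in oxygenated (96% O2/4% CO2) Krebs–Henseleit at NaCl 119, NaHCO3 25, KH2PO4 1.2, MgSO4 1.5, CaCl2 2.5, KCl 4.7 and glucose 11 mM. Cumulative agonist concentration–response curves were run after 15 min antagonist incubation. pKB = log(dose ratio − 1) − log[antagonist], as the mean of individual values.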

[2] = biological target: T2, Substance-K receptor (Oryctolagus cuniculus) (UniProt P79218); assay: Antagonist activity at NK2 receptor in rabbit pulmonary artery assessed as effect on neurokinin A-induced mechanical activity; format: functional; conditions: filed as antagonist; outline: as §1
T2 sequence (whole entry): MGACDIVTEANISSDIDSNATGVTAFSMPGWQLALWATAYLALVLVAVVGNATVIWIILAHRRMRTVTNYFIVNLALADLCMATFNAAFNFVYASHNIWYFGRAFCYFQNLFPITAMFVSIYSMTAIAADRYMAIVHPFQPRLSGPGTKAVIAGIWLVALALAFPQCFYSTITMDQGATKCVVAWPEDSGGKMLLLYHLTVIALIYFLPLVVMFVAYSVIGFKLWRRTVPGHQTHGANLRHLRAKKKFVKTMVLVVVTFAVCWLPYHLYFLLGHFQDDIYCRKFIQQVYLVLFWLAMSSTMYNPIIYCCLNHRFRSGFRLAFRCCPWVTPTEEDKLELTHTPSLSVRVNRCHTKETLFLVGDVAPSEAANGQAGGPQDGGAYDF

[3] = biological target: T3, Substance-K receptor (Homo sapiens, UniProt P21452); assay: Displacement of [125I]neurokinin A from human NK2 receptor expressed in CHOK1 cells; format: cell-based, CHO-K1
T3 sequence (P21452 whole entry): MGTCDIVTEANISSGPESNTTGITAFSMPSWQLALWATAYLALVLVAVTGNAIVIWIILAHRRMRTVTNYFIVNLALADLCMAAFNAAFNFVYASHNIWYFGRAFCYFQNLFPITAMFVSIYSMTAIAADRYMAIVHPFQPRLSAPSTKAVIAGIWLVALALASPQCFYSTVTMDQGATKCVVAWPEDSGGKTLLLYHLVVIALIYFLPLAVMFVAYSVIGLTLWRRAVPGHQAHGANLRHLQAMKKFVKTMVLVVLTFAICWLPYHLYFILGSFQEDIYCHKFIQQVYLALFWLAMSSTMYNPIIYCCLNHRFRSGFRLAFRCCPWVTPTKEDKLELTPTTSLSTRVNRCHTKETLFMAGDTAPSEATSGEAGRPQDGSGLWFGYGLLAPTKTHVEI
Outline: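 Competition binding was run on membranes of cells stably transfected with the human receptor: U-373MG for NK-1, CHO-K1 for NK-2 and NK-3. NK-1 used [3H][Sar9]SP sulfone at 1.2 nM. Affinity is given as pKi (−log Ki).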

[4] = biological target: T4, Neuromedin-K receptor (Cavia porcellus) (UniProt P30098); assay: Antagonist activity at NK3 receptor in guinea pig ileum assessed as effect on senktide-induced mechanical activity; format: functional, tissue-based; conditions: filed as antagonist
T4 sequence (whole entry): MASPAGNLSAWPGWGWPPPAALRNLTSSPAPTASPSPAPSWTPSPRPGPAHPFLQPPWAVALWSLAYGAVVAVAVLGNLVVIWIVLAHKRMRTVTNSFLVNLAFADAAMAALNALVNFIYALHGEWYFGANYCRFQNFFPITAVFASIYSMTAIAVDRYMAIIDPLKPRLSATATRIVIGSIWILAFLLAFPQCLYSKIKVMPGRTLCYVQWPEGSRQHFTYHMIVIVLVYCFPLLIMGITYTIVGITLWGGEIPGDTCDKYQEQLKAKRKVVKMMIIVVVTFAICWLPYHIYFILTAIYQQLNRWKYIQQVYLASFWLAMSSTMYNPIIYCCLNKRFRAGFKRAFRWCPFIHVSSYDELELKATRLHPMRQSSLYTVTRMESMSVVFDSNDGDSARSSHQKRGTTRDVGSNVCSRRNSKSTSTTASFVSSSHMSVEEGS

[5] = biological target: Substance-P receptor (Cavia porcellus) (UniProt P30547); assay: Antagonist activity at NK1 receptor in guinea pig ileum assessed as effect on substance P methyl ester-induced mechanical activity; format: functional, tissue-based; conditions: filed as antagonist; outline: as §1
Chain of Substance-P receptor (Cavia porcellus) (P30547 whole entry): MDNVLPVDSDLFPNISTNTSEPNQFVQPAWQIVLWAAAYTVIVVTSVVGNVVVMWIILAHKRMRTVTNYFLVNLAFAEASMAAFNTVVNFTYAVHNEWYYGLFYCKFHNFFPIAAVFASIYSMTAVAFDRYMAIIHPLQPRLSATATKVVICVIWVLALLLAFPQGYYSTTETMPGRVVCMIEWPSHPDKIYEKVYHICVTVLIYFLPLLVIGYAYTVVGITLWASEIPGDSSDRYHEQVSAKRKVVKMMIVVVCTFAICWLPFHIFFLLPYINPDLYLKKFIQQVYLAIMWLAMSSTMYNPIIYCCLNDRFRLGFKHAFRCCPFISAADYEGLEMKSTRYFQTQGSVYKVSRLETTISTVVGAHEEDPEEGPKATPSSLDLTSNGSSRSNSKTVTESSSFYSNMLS

Row | SMILES | pKb [1] | pKb [2] | Ki [3] | pKb [4] | pKb [5]
1 | O=C1C[C@H](N2CCOCC2)C(=O)NC[C@@H](Cc2ccccc2)NC(=O)[C@H](Cc2ccccc2)NC(=O)[C@H](Cc2c[nH]c3ccccc23)N1 | 8.9 | 8.5 | – | – | –
2 | N[C@H]1CC(=O)N[C@@H](Cc2c[nH]c3ccccc23)C(=O)N[C@@H](Cc2ccccc2)C(=O)N[C@H](Cc2ccc(Cl)c(Cl)c2)CNC1=O | 8.9 | 8.6 | 0.2 nM (antagonist) | – | –
3 | O=C1C[C@@H](N2CCNCC2)C(=O)NC[C@@H](Cc2ccccc2)NC(=O)[C@H](Cc2ccccc2)NC(=O)[C@H](Cc2c[nH]c3ccccc23)N1 | – | 7.7 | 1.58 nM (antagonist) | – | –
4 | N[C@@H]1CC(=O)N[C@@H](Cc2c[nH]c3ccccc23)C(=O)N[C@@H](Cc2ccccc2)C(=O)N[C@H](Cc2ccccc2)CNC1=O | – | 7.9 | 2 nM (antagonist) | – | –
5 | O=C1C[C@@H](NC(=O)CN2CCC(N3CCCCC3)CC2)C(=O)NC[C@@H](Cc2ccccc2)NC(=O)[C@H](Cc2ccccc2)NC(=O)[C@H](Cc2c[nH]c3ccccc23)N1 | 9.2 | – | – | 5.8 | 6.8
6 | O=C1C[C@@H](NC2CCOCC2)C(=O)NC[C@@H](Cc2ccccc2)NC(=O)[C@H](Cc2ccccc2)NC(=O)[C@H](Cc2c[nH]c3ccccc23)N1 | 9.1 | 9.2 | 0.0631 nM (antagonist) | 6.4 | 6.1
7 | O=C1CCC(=O)N[C@@H](Cc2c[nH]c3ccccc23)C(=O)N[C@@H](Cc2ccccc2)C(=O)N[C@H](Cc2ccc(Cl)c(Cl)c2)CN1 | 8.1 | 8.1 | – | – | –
8 | O=C1C[C@@H](N2CCCCC2)C(=O)NC[C@@H](Cc2ccccc2)NC(=O)[C@H](Cc2ccccc2)NC(=O)[C@H](Cc2c[nH]c3ccccc23)N1 | – | 8.2 | 1.58 nM (antagonist) | – | –
9 | O=C1C[C@@H](N2CCOCC2)C(=O)NC[C@@H](Cc2ccc(Cl)c(Cl)c2)NC(=O)[C@H](Cc2ccccc2)NC(=O)[C@H](Cc2c[nH]c3ccccc23)N1 | 8 | 8.4 | 0.251 nM (antagonist) | – | –
10 | N[C@@H]1CC(=O)NC[C@@H](Cc2ccccc2)NC(=O)[C@H](Cc2ccccc2)NC(=O)[C@H](Cc2c[nH]c3ccccc23)NC1=O | – | 7.2 | 15.8 nM (antagonist) | – | –
11 | N[C@H]1CC(=O)N[C@@H](Cc2c[nH]c3ccccc23)C(=O)N[C@@H](Cc2ccccc2)C(=O)N[C@H](Cc2ccccc2)CNC1=O | – | 7.5 | – | – | –
12 | O=C1C[C@H](NC2CCOCC2)C(=O)NC[C@@H](Cc2ccccc2)NC(=O)[C@H](Cc2ccccc2)NC(=O)[C@H](Cc2c[nH]c3ccccc23)N1 | – | 8.6 | 1 nM (antagonist) | – | –
13 | O=C1C[C@@H](N2CCOCC2)C(=O)NC[C@@H](Cc2ccccc2)NC(=O)[C@H](Cc2ccccc2)NC(=O)[C@H](Cc2c[nH]c3ccccc23)N1 | 9.2 | 8.9 | – | 6.1 | 6.2
14 | N[C@@H]1CC(=O)N[C@@H](Cc2c[nH]c3ccccc23)C(=O)N[C@@H](Cc2ccccc2)C(=O)N[C@H](Cc2ccc(Cl)c(Cl)c2)CNC1=O | – | 8.1 | 0.158 nM (antagonist) | – | –

From ChEMBL document CHEMBL1149315, “Insertion of an aspartic acid moiety into cyclic pseudopeptides: synthesis and biological characterization of potent antagonists for the human Tachykinin NK-2 receptor” (J Med Chem, 2004)
